In ChEMBL document CHEMBL2176891, “Structural investigation of anti-Trypanosoma cruzi 2-iminothiazolidin-4-ones allows the identification of agents with efficacy in infected mice” (J Med Chem, 2012):
Calls of active or inactive are those of the source. The rule behind the calls is not given here.

Assays:
Trypanosoma cruzi [1] = assay: Antitrypanosomal activity against Trypanosoma cruzi; type: functional, organism-based
Trypanosoma cruzi [2] = assay: Inhibition of trypomastigotes of Trypanosoma cruzi Y invasion to mouse peritoneal macrophages at 50 uM […]; type: functional, organism-based
Procathepsin L [3] = target: T1, Procathepsin L (Homo sapiens, UniProt P07711); assay: Inhibition of recombinant cathepsin L using ZFR-pNA as substrate preincubated for 45 mins
Summary of the method: (§1)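 Recombinant cathepsin L or S activated with 1 mM DTT in 0.1 M acetate pH 5.5. Preincubated 45 min at room temperature with compound in phosphate buffer with 0.1% BSA, 1 mM EDTA and 0.001% Tween. Z-FR-pNA added, reaction 5 min; final 30 nM enzyme and 5.0 μM substrate. Triplicate runs; IC50 from at least seven concentrations.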
Target sequence in this assay (P07711 whole entry): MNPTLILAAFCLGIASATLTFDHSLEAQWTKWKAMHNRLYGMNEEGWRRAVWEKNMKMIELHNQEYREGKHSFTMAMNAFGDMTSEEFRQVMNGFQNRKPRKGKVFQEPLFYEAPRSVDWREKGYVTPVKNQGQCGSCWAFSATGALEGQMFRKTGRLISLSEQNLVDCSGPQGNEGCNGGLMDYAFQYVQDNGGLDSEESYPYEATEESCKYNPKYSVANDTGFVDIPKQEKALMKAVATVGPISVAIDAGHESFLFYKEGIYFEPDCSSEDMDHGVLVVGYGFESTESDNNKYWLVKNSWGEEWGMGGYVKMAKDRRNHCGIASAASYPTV

[4] = Antiproliferative activity against concanavalin A-stimulated BALB/c mouse splenocytes after 72 hrs by AlamarBlue assay; type: cell-based; conditions: Splenocyte
Summary of the method: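 Splenocytes from BALB/c mice at 5 × 10⁶ cells/well in RPMI-1640 with 10% FBS, stimulated with 2.0 μg/mL concanavalin A. Compounds in DMSO, six concentrations in triplicate. Controls: con A alone, no con A, and con A plus 0.01 μg/mL cyclosporin A. 72 h at 37 °C, 5% CO₂. AlamarBlue for 1 h, fluorescence ex 530/em 590 nm. IC50 by nonlinear regression.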

Trypanosoma cruzi [5] = assay: Antitrypanosomal activity against trypomastigotes of Trypanosoma cruzi Y infected in mouse peritoneal macrophages assessed as reduction of intracellular parasite level after 4 days; type: functional, organism-based; conditions: 96 h
Summary of the method: (§2)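 Peritoneal exudate macrophages, 2 × 10⁵/well on coverslips, infected with Y strain trypomastigotes at 10 parasites per macrophage for 2 h, then washed. Compound in DMSO added for 6 h, medium replaced, culture continued 4 days. After methanol fixation and Giemsa staining, 100 cells per slide counted for % infected macrophages and amastigotes per cell. IC50 based on % infected cells versus untreated.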

Mus musculus [6] = assay: Toxicity in BALB/c mouse assessed as mortality at 250 umol/kg, po qd for 5 days; type: organism-based; conditions: in vivo, 120 h
Summary of the method: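 Female BALB/c mice, 6–8 weeks old, were infected i.p. with 10⁴ Y strain bloodstream trypomastigotes in saline and randomly grouped, six per group. From day 5 postinfection, drug was given orally by gavage at 250 μmol/kg once daily for five consecutive days. Blood parasites were counted by hemocytometer, and survival was followed for one month. Untreated and benznidazole-treated infected mice served as controls.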

[7] = Selectivity index, ratio of IC50 for concanavalin A-stimulated BALB/c mouse splenocytes to IC50 for trypomastigotes of Trypanosoma cruzi Y infected in mouse peritoneal macrophages
Summary of the method: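 Ratio of splenocyte IC50 to IC50 against intracellular parasites in Y strain-infected peritoneal macrophages (4-day assay).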

[8] = Cytotoxicity against BALB/c mouse splenocytes assessed as highest nontoxic concentration by measuring [3H]-thymidine incorporation after 24 hrs by beta-radiation counting; type: cell-based, Splenocyte; conditions: for highest nontoxic concentration: Mus musculus, Splenocyte, read-out: IC50; for MNTC at 24 h: mouse, splenocytes, read-out: Activity
Summary of the method: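 BALB/c splenocytes, 5 × 10⁶ cells/well in RPMI-1640 with 10% FBS. Compound in DMSO at 1.0, 10 and 100 μg/mL or more, triplicate; untreated and saponin controls. 24 h at 37 °C, 5% CO₂. 1.0 μCi ³H-thymidine added, incorporation read by β-counting as % of untreated. Highest nontoxic concentration estimated.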

Trypanosoma cruzi [9] = assay: Induction of ultrastructural alteration of trypomastigotes of Trypanosoma cruzi Y at 3.9 uM by scanning electron microscopy; type: functional, organism-based
Summary of the method: (§3)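 Y strain bloodstream trypomastigotes and infected macrophages exposed to 3.9 μM compound, then examined by transmission and scanning electron microscopy.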

Cruzipain [10] = target: T2, Cruzipain (Trypanosoma cruzi, UniProt P25779); assay: Inhibition of Trypanosoma cruzi recombinant cruzain using Z-FR-AMC as substrate preincubated for 10 mins before substrate addition; conditions: read-out: IC50
T2 sequence (P25779 whole entry): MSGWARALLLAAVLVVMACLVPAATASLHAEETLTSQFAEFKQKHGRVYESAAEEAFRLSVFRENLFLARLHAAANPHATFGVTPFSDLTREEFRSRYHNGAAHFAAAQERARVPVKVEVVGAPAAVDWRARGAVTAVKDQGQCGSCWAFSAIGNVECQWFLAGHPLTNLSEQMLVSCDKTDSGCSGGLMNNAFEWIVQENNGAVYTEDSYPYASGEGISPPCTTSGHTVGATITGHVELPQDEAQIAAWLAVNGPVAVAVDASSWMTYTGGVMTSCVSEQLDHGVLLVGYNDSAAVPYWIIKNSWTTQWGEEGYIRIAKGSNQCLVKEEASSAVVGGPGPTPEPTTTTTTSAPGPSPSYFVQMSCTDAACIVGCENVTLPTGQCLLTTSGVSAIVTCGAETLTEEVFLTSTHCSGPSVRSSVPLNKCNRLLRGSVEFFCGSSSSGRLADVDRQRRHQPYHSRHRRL
Summary of the method: (§4)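 Recombinant cruzain preincubated 10 min at room temperature with compound (DMSO) in phosphate buffer containing EDTA, 100 mM NaCl and DTT. Z-FR-AMC then added; final 0.5 nM enzyme and 2 μM substrate. Fluorescence read at 1, 5 and 10 min; % inhibition versus no-inhibitor control. Single-point values are triplicate means; IC50 by nonlinear regression from multiple concentrations. Some runs used 0.01% Triton X-100.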

Procathepsin L [11] = target: T1, Procathepsin L; assay: Inhibition of recombinant cathepsin L using ZFR-pNA as substrate at 100 uM preincubated for 45 mins; summary of the method: as §1
Target sequence in this assay (P07711 114-333 limits assumed): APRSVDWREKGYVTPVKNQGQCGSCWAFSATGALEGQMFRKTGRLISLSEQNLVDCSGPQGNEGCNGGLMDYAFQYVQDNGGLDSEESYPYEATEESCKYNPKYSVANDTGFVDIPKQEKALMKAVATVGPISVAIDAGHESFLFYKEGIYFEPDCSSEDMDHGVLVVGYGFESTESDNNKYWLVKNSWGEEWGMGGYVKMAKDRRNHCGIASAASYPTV

Trypanosoma cruzi [12] = assay: Antitrypanosomal activity against epimastigotes of Trypanosoma cruzi Y assessed as reduction of proteolytic activity using gelatin as substrate after 48 hrs by zymography assays
Trypanosoma cruzi [13] = assay: Antitrypanosomal activity against trypomastigotes of Trypanosoma cruzi Y infected in BALB/c mouse assessed as reduction of blood parasite level at 250 umol/kg, po qd for 5 days; type: functional; set-up: scale not given: the % may be the effect or the level left
Summary of the method: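 Female BALB/c mice, 6–8 weeks old, infected ip with 10⁴ Y strain bloodstream trypomastigotes in saline; six mice per group. From day 5 postinfection, 250 μmol/kg given orally by gavage once daily for 5 days. Fresh-blood parasitemia counted in a hemocytometer. Reduction = (vehicle − treated)/vehicle × 100, using day 5 of treatment; two independent experiments.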

Trypanosoma cruzi [14] = assay: Induction of ultrastructural alteration of trypomastigotes of Trypanosoma cruzi Y at 3.9 uM by transmission electron microscopy; type: functional, organism-based; summary of the method: as §3
Trypanosoma cruzi [15] = assay: Antitrypanosomal activity against trypomastigotes of Trypanosoma cruzi Y infected in mouse peritoneal macrophages assessed as reduction of intracellular parasite level at 10 uM after 4 days; type: functional, organism-based; summary of the method: as §2
Mus musculus [16] = assay: Toxicity in BALB/c mouse assessed as reduction in body weight at 250 umol/kg, po qd for 5 days; type: organism-based; conditions: in vivo, 120 h
[17] = target: Cruzipain (Trypanosoma cruzi) (UniProt P25779); assay: (§5) Inhibition of Trypanosoma cruzi recombinant cruzain using Z-FR-AMC as substrate at 20 uM preincubated for 10 mins before substrate addition
Chain of Cruzipain (Trypanosoma cruzi) (P25779 123-467 limits assumed): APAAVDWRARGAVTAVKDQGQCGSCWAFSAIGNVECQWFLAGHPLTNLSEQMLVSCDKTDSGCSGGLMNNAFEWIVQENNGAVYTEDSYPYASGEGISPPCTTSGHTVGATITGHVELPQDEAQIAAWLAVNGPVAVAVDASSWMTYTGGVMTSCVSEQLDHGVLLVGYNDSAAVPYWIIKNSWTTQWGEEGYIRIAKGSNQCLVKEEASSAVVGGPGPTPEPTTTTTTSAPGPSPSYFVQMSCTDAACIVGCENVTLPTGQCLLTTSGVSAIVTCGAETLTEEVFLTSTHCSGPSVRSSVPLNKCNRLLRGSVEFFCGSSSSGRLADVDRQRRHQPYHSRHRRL

Trypanosoma cruzi [18] = assay: Antitrypanosomal activity against epimastigotes of Trypanosoma cruzi Y in axenic culture assessed as parasite motility after 11 days; conditions: 264 h
[19] = target: Cruzipain (Trypanosoma cruzi) (UniProt P25779); assay: Inhibition of Trypanosoma cruzi recombinant cruzain using Z-FR-AMC as substrate at 20 uM preincubated for 10 mins before substrate addition in presence of 0.01% of Triton X-100; summary of the method: as §4
Cathepsin S = Cathepsin S (Homo sapiens, UniProt P25774); assay: Inhibition of recombinant cathepsin S using ZFR-pNA as substrate preincubated for 45 mins; summary of the method: as §1
Chain of Cathepsin S (P25774 whole entry): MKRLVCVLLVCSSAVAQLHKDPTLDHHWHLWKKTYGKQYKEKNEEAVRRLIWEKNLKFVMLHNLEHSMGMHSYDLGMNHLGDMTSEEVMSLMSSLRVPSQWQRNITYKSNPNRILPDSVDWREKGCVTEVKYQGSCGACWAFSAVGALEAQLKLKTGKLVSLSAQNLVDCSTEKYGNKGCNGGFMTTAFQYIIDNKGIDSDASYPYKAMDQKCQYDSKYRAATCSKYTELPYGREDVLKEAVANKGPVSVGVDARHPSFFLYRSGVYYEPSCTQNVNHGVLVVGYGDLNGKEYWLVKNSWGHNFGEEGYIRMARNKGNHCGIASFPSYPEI

Trypanosoma cruzi [20] = assay: Antitrypanosomal activity against trypomastigotes of Trypanosoma cruzi Y infected in LLC-MK2 cells assessed as parasite motility after 24 hrs; type: functional, organism-based; conditions: LLC-MK2, 24 h
Summary of the method: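 Y strain bloodstream trypomastigotes taken from LLC-MK2 culture supernatant, 4 × 10⁵ cells/well. Five compound concentrations (DMSO), triplicate, 24 h at 37 °C, 5% CO₂. Viable parasites judged by motility in a Neubauer chamber. Inhibition calculated relative to untreated culture; IC50 by nonlinear regression.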

Cruzipain [21] = target: T2, Cruzipain; assay: as §5

| Structure (SMILES) | IC50 (Procathepsin L [3]) [µM] | IC50 [4] [µM] | IC50 (Trypanosoma cruzi [5]) [µM] | Ratio IC50 [7] | highest nontoxic concentration [8] [µM] | MNTC at 24 h [8] [µg/mL] | inhibition (Procathepsin L [11]) [%] | Activity (Trypanosoma cruzi [13]) [%] | Activity (Trypanosoma cruzi [15]) | inhibition [17] | IC50 (Trypanosoma cruzi [18]) [µM] | IC50 (Cathepsin S) [µM] | IC50 (Trypanosoma cruzi [20]) [µM] | further results |
| --- | --- | --- | --- | --- | --- | --- | --- | --- | --- | --- | --- | --- | --- | --- |
| Cc1ccc(SC/C=N/N=C2\NC(=O)C(C)S2)cc1 (configuration not stated) |  |  |  |  |  |  |  |  |  |  |  |  |  | IC50 (Trypanosoma cruzi [1]): 80.4 µM |
| C/C(COc1ccccc1)=N\N=C1\SC(C(C)C)C(=O)N1c1ccccc1 (racemic) | > 100 | > 262 | 10.1 | 25 | > 262 | > 100 | 10 | 89.6 | Active | 78% | 4.9 | > 100 | 6.1 | inhibition (Trypanosoma cruzi [2]): Active; Activity (Mus musculus [6]): Non-toxic; Activity (Trypanosoma cruzi [9]): Active; IC50 (Cruzipain [10]): 6.6 µM; Activity (Trypanosoma cruzi [12]): Dose-dependent effect; Activity (Trypanosoma cruzi [14]): Active; Activity (Mus musculus [16]): Non-toxic; inhibition [19]: 81% |
| C/C(COc1ccccc1)=N\Nc1nc(-c2ccccc2)cs1 |  |  |  |  |  | 50 |  |  |  | inactive |  |  | 19.6 | IC50 (Cruzipain [21]): > 20 µM |
| C/C(COc1ccccc1)=N\N=C1/NC(=O)CS1 | > 100 | 98 | 19.5 | 10 | > 200 | > 100 | 1 |  |  | 0% | 23.2 | > 100 | 19 |  |
| O=C(Cn1ccnc1[N+](=O)[O-])NCc1ccccc1 [BENZNIDAZOLE] |  |  | 13.9 |  |  |  |  | >99 | Active |  | 6.6 |  | 6.2 |  |
